The list is not random: actives were taken first. Their share in the collection is about 2.2%.
IMP-1 inh = blocks Pseudomonas aeruginosa IMP-1 metallo-beta-lactamase; 290,000 compounds, 0.45% hits; purified IMP-1, nitrocefin hydrolysis, epi-absorbance fluorescence; inhibition, % at 5.6 µM;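 active = inhibition above the mean plus 3 SD of all compounds in the same screening run, cut at about 4.5% in these data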;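 note: 0% = IMP-1 with DMSO and 100% = DMSO wells lacking enzyme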
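assay system = purified recombinant IMP-1 metallo-beta-lactamase enzyme | schedule = 15 min preincubation plus 25 min reaction at 25 °C | signal = Epi-absorbance fluorescence, 480 nm excitation, 530 nm emission | read-out basis = percent inhibition from optical density relative to buffer-blank wells | controls = IMP-1 with DMSO as 0%, enzyme-free DMSO as 100%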
PABP FP inh = PABP-poly(A) binding inhibition; calls only at 35 µM; 290,000 compounds, 1% hits; PABP-poly(A) RNA binding, fluorescence polarization;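 note: calls also rest on retests at 20 µM and on dose response follow-up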
eIF4H FP inh = inhibitors of RNA binding by human eIF4H. inhibition, % at 35 µM. 290,000 compounds, 0.94% hits. eIF4H fluorescence polarization binding assay. Q15056;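 note: calls also rest on retests at 20 µM and on dose response follow-up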
VIM-2 inhibitor = blocks Pseudomonas aeruginosa VIM-2 metallo-beta-lactamase | purified VIM-2, nitrocefin hydrolysis, epi-absorbance fluorescence | inhibition, % at 5.6 µM | 290,000 compounds, 0.89% hits;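 active = inhibition above the mean of all tested compounds plus 3 SD, cutoff set per screening run, cut at about 7.5% in these data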;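 note: red hydrolysis product quenches plate fluorescence so inhibitors raise well fluorescence; 0% = enzyme with DMSO and 100% = DMSO without enzyme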
MLLE-PAM2 inh = inhibitors of microRNA-mediated deadenylation, human PABP1 MLLE binding. P11940. GST-MLLE / FITC-PAM2 fluorescence polarization. inhibition, % at 20 µM. 360,000 compounds, 0.36% hits. AID 588489; in the data active = inhibition above about 35%, passing the limit was not always enough;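 note: plate controls were DMSO wells with GST-MLLE for no effect and wells lacking GST-MLLE protein for full effect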
Active calls of the source: *; i = inactive; ? = inconclusive; . = no result given; + = active, no number. Unless noted, the rule behind the calls is not given here.

SMILES	IMP-1 inh	PABP FP inh	eIF4H FP inh	VIM-2 inhibitor	MLLE-PAM2 inh
CCN(CC)S(=O)(=O)c1ccc(C(=O)NCc2ccc3c(c2)cc(C)n3C)cc1	-2.9	i	19.6	-2.0	45.7*
Cc1ccc(CCNC(=O)CCCn2nc(C)c3c(C)n(-c4ccc(C)cc4)nc3c2=O)cc1	-1.4	i	-13.4	-0.1	-10.5
CCCNc1cc(C)oc(=O)c1C(=O)CC	1.1	i	-10.0	0.0	-10.9
CC1=Nc2ccc(C)c3nc(C)cc(c23)N1c1ccc(C)cc1	-1.6	.	.	2.5	-3.8
Cc1oc(-c2ccc(Cl)cc2)cc1-c1nn2c(-c3ccco3)nnc2s1	.	+	64.4*	.	.
Cc1ccccc1C(=O)OCc1nnc(-c2ccc(Cl)cc2)o1	-1.9	i	-3.0	-2.5	5.6
CCN(CC)C(=O)c1ccc(/C=C/c2c[nH]c3ccccc23)[n+](C)c1	4.8*	i	?	5.7	-163.1
CC(=O)N1c2ccc(S(=O)(=O)N(C)CC(=O)Nc3ccccc3C)cc2CC1C (stereo not drawn)	4.8*	.	.	-4.1	6.4
O=C(O)C1C2C=CC3(CN(Cc4ccco4)C(=O)C13)O2 (stereo not drawn)	-3.8	i	84.1*	-3.5	5.6
NS(=O)(=O)c1ccc(NC(=O)c2ccc(S(=O)(=O)N3CCCCCC3)cc2)cc1	.	.	.	.	-7.1
COC1CCCN(C(=O)c2ccc(OC3CCN(CCc4ccccc4)CC3)cc2)C1 (stereo not drawn)	-0.4	i	-2.0	2.2	1.2
Clc1ccc2c(N/N=C/c3cccnc3)ccnc2c1	0.8	i	13.4	11.5*	-25.0
CN(CC(=O)Nc1ccc(F)c(F)c1F)C(=O)CC1CCCCC1	.	.	.	.	9.6
Cn1c(CNC(=O)c2ccc(F)cc2)cc2ccccc21	0.9	i	1.9	2.5	3.0
Cc1cc(N2CCN(c3ccccn3)CC2)n2nc(C)nc2n1	-0.8	.	.	10.4*	-6.2
C=CCn1c(O)c(N=NC(=S)Nc2ccccc2F)c2ccccc21	-3.2	i	4.7	-8.3	38.9*
CCOc1ccccc1/C=C/c1onc(C)c1S(=O)(=O)N1CCC(C(=O)NC(C)(C)C)CC1	1.0	i	-5.3	0.3	0.8
NC(=O)SCC(=O)Nc1ccc(Cl)cc1	-4.0	i	9.3	-3.9	22.2
O=C(CCSc1ccccc1)Nc1ccc(S(=O)(=O)N2CCOCC2)cc1	46.6*	i	-7.5	-0.5	4.9
COc1ccc(OCCCC(=O)OCC(=O)Nc2ncc(Cl)cc2Cl)cc1	.	.	.	.	45.4*
Cc1ccc(-c2nc(N)sc2CC(=O)OCC(=O)NCCC(C)C)cc1	-3.0	i	118.9*	1.6	-0.2
CN1C(=O)N(C)c2ccc(Br)c3cccc1c23	0.9	i	-4.2	11.5*	-3.6
CCOC(=O)c1c(CSc2ccccc2)n(C)c2cc(Br)c(O)c(CN(C)C)c12	-1.5	i	-7.6	-3.0	8.0
CC(=O)c1ccc(OCC(=O)OC(C)C(=O)NC2CCCCC2)cc1 (stereo not drawn)	.	.	.	.	3.9
COc1cc2ccccc2cc1C(=O)Nc1ccc2oc(=O)ccc2c1	1.9	i	5.6	0.2	12.3
SMILES	IMP-1 inh	PABP FP inh	eIF4H FP inh	VIM-2 inhibitor	MLLE-PAM2 inh
O=c1c2ccccc2oc2ccc(C#CC3(O)CCCCC3)cc12	.	.	.	.	-3.1
CCCOc1ccc(OCCOCCN2CCc3ccccc3C2)cc1	-4.8	i	4.0	-3.8	1.3
O=C(Nc1nc(-c2ccco2)c(-c2ccco2)s1)C1CC(=O)N(c2ccc3c(c2)OCCO3)C1 (stereo not drawn)	-1.6	+	84.3*	-3.0	-28.7
Cc1ccc(-n2nc3c(=O)n(CC(=O)NCCc4ccc(Cl)cc4)nc(C)c3c2C)cc1	18.1*	i	-19.2	-2.1	2.8
Cc1nnc(-c2ccco2)c2cn(-c3cccc(Br)c3)nc12	-3.6	i	63.6*	-2.8	-67.8
CCN(CC)c1ccc2cc(C(=O)Nc3cccnc3N3CCOCC3)c(=O)oc2c1	.	+	63.1*	.	.
Cc1cc(=O)oc(C)c1C(=O)OCC(=O)c1ccc(Cl)c(Cl)c1	5.3*	i	-13.7	1.0	2.7
Cc1ccc(OCC(=O)Nc2ccc(S(=O)(=O)N(C)C3CCN(C)CC3)cc2)c(C)c1	-1.2	+	-1.5	-0.4	-107.0
COc1ccc(NC(=O)CSc2ccccc2)cn1	0.3	i	37.5	0.5	41.8*
COCCNC(=S)NN(c1ccccc1)c1ccccc1	-3.7	i	-6.9	-2.1	19.7
Oc1ccc(C=Nc2ccc3ncccc3c2)c(O)c1	-4.2	+	81.0*	-3.8	.
Clc1cccc(-c2sc(Nc3ccccc3)n[n+]2-c2ccccc2)c1Cl	-2.1	i	0.7	-2.8	15.6

Screening data (PubChem)
